Most compounds without a hit are left out; they make up all but 4.9% or so of the library.
NF-kB neuron act: compounds increasing NF-kB expression in human neuronal cells; actives 1.6% (n = 190,000); AID 1239; NF-kB reporter expression; hits give high values; fold change at 12.5 µM; in the data active = fold change above about 3.3
APP 5'UTR act: APP 5'UTR luciferase reporter activation; SH-SY5Y APP 5'UTR luciferase reporter, luminescence; zero percent = DMSO vehicle wells; activation, % at 2 µM; actives 1% (n = 190,000);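 active = activation above a set limit, based on mean plus 3 SD of controls, cut at about 140% in these data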
STAT1 inh: STAT1 signaling inhibition | NIH 3T3 STAT1-luciferase reporter, IFN-gamma, luminescence | inhibition, % at 5.5 µM | actives 0.35% (n = 200,000);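 active = inhibition above a set limit, the mean inhibition across all tested compounds plus 3 SD, cut at about 34% in these data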;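 note: 0% = IFN-gamma with DMSO and 100% = IFN-gamma with 300 µM nifuroxazide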
STAT3 act: STAT3 signaling activation. AID 871. U3A cells, IL-6 STAT3-luciferase reporter, luminescence; 100% = signal with IL-6 EC80 alone. actives 0.91% (n = 190,000). activation (% of control), % at 5.6 µM;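 active = activation above the screen-wide mean of compound activation plus 3 SD, cut at about 130% in these data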;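 note: 0% = background luminescence of wells with medium and substrate only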
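Material: STAT3-luciferase reporter U3A cells; Probe or stimulus: IL-6 (33 ng/mL); Incubation: compound pre-incubation 1 h before IL-6, then 6 h stimulation at 37 °C; Technique: luminescence from STAT3-driven luciferase reporter; Evaluation: % activation versus median of IL-6-stimulated wells; Controls: IL-6-only high control.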
STAT1 act: STAT1 signaling activation; NIH 3T3 STAT1-luciferase reporter, IFN-gamma, luminescence; 100% = IFN-gamma alone, no compound; AID 932; activation (% of control), % at 5.5 µM; actives 2.6% (n = 200,000);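 active = activation above the screen-wide mean activation plus 3 SD, cut at about 130% in these data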;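 note: raw ratio to IFN-gamma control signal so 100% means no change and 0% no light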
STAT3 inh: STAT3 signaling inhibition; U3A cells, IL-6 STAT3-luciferase reporter, luminescence; host cell line lacks STAT1; AID 862; actives 0.89% (n = 190,000); inhibition, % at 5.5 µM;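 active = inhibition above the mean inhibition across all screened compounds plus 3 SD, cut at about 44% in these data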;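 note: 0% = DMSO only wells and 100% = 100 µM nifuroxazide control wells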
* hit, by the source's call; / = no result shown.

SMILES	NF-kB neuron act	APP 5'UTR act	STAT1 inh	STAT3 act	STAT1 act	STAT3 inh
O=C(CCl)Nc1ccc(N2CCCCCC2)cc1	1.7	-18	-11	96	110	10
Cc1ccc(NC(=O)/C(C#N)=C/c2ccsc2)c(C)c1	1.7	-3	-42	97	137*	5
N/C(=N\OC(=O)Cc1cccs1)c1cccc([N+](=O)[O-])c1	1.6	4	-16	99	114	9
O=C(NC12CC3CC(CC(C3)C1)C2)c1ccc(-c2ccc(Cl)cc2)o1	0.76	55	-33	126	130*	-34
COc1ccc(/C=C/C(=O)N2CCN(c3ccccn3)CC2)c2ccccc12	0.89	-3	-4	91	102	12
COc1ccc2nc(Nc3ccccc3OC)sc2c1	7.9*	202*	-8	82	108	26
O=C(CCc1nnc(C2CCCCC2)o1)N1CCC(Oc2cccnc2)CC1	1.2	39	5	103	93	-1
COc1ccc(-c2csc(Nc3ccc(C)cn3)n2)cc1	/	77	-42	95	139*	12
Cc1ccccc1Nc1nc2ccccc2s1	5.6*	89	-47	106	143*	-12
CC(=O)Cc1nsc(NC(=O)c2cccc(F)c2)n1	1.8	-1	-43	103	142*	2
O=C(Nc1cccc(Cl)c1)Nc1nc(-c2ccccc2)cs1	1.5	34	0	89	99	15
CCOC(=O)c1c(N)sc(C(=O)Nc2ccccc2F)c1C	7.4*	238*	-1	71	101	36
COC(=O)c1ccc(NC(=O)Cn2nnc3ccccc32)cc1	2.5	63	-37	103	134*	2
CCCCNC(=O)N1CCc2ccccc2C1	1.5	9	-7	103	106	2
Cc1cc(NCCCN2CCOCC2)n2ncc(-c3ccccc3)c2n1	4.4*	156*	-51	117	147*	-18
CCN(CC)S(=O)(=O)c1cccc(C(=O)N/N=C(\C)c2cccs2)c1	2.8	112	-34	103	129*	0
CCOc1ccc(-c2[nH]ncc2-c2ccc(OC)c(OC)c2)c(O)c1	0.75	-70	3	87	97	19
Cc1ccc(C)c(SCC(=O)Nc2cc(C)nn2-c2ccc(F)cc2)c1	1	18	6	100	95	0
O=C1CC(Nc2ccc(N3CCOCC3)cc2)C(=O)N1Cc1ccccc1 (configuration not stated)	1.2	4	12	97	89	6
COc1ccc(CNC(=O)COC(=O)[C@H](Cc2c[nH]c3ccccc23)NC(=O)c2cccs2)cc1	0.83	-6	-2	104	102	1
COc1ccc(NC(=O)COc2ccc(C(=O)NC3CCCc4ccccc43)cc2OC)cc1 (configuration not stated)	0.81	-2	-2	103	102	-2
COc1ccccc1/C=C/C=N/NC(=O)c1ccc2nc[nH]c2c1	0.8	-4	-5	81	104	31
Cc1ccc(C(=O)Nc2cc3c(cc2Cl)OCCCO3)cc1	4.1*	118	-62	120	155*	-19
Cc1ccc(-c2nc3cc(Cl)ccc3o2)cc1	8.5*	27	-65	135*	162*	-40
Cc1ccc(NC(=O)CSC2=NN3CCCC(=O)N=C3S2)c(C)c1	3.3*	13	1	/	98	/
C/C(=N/NC(=O)CNc1ccc(Cl)cc1C)c1ccc(C)cc1	1.6	-8	0	104	98	-2
CC(=O)Nc1sc2c(c1C(N)=O)CCCC2	1.2	-7	-6	105	105	-5
O=c1cc(-c2ccc(F)cc2F)[nH]c2ccccc12	1.3	-1	-2	98	102	0
COc1ccccc1-c1cc(SC)c(C#N)c(=O)o1	1.7	-1	-37	104	133*	-2

Screening data (PubChem)
